Experimental data reported in ChEMBL document CHEMBL5058577, “EUbOPEN Chemogenomics Library 2 (Multiplex)” (2022).

System: U2OS
Assay: Multiplex assay against U2OS
Assay type: toxicity, cell-based
Conditions: human
Method in brief: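 Hoechst33342, BioTracker Green Microtubule Cytoskeleton Dye, MitoTracker Red and Annexin V Alexa Fluor 680 were added to live cells at seeding, and imaging on a CQ1 microscope at 37°C and 5% CO2 followed compound addition. Gating by CellPathfinder machine learning separated cells into Hoechst high-intensity objects or normal cells, then normal cells into healthy, pyknosed or fragmented nuclei, then pyknosed cells into mitotic or apoptotic. Per cents of healthy-nucleus cells are reported for the tubulin, mitochondrial-mass and membrane-permeability phenotypes.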

[1] = 12 h, 1 µM, compound concentration 1 uM, replicate 1
[2] = 12 h, 1 µM, compound concentration 1 uM, replicate 2
[3] = 12 h, 10 µM, compound concentration 10 uM, replicate 1
[4] = 12 h, 10 µM, compound concentration 10 uM, replicate 2
[5] = 24 h, 1 µM, compound concentration 1 uM, replicate 1
[6] = 24 h, 1 µM, compound concentration 1 uM, replicate 2
[7] = 24 h, 10 µM, compound concentration 10 uM, replicate 1
[8] = 24 h, 10 µM, compound concentration 10 uM, replicate 2
[9] = 48 h, 1 µM, compound concentration 1 uM, replicate 1
[10] = 48 h, 1 µM, compound concentration 1 uM, replicate 2
[11] = 48 h, 10 µM, compound concentration 10 uM, replicate 1
[12] = 48 h, 10 µM, compound concentration 10 uM, replicate 2

N#Cc1cc(F)cc(-c2nc(-c3ccc(F)cn3)no2)c1
Population Apoptotic (%) [1]: 55%
Population Fragmented Nuclei (%) [1]: 24%
Population Healthy Nuclei (%) [1]: 65%
Population Hoechst High Intensity Objects (%) [1]: 1%
Population Membrane Permeable-Phenotype (%) [1]: 5%
Population Mitochondria Different-Phenotype (%) [1]: 0%
Population Mitotic Cells (%) [1]: 44%
Population Normal (%) [1]: 98%
Population Pyknosed Nuclei (%) [1]: 10%
Population Tubulin-Different-Phenotype (%) [1]: 3%
Total Cell Count [1]: 178
Population Apoptotic (%) [2]: 100%
Population Fragmented Nuclei (%) [2]: 17%
Population Healthy Nuclei (%) [2]: 79%
Population Hoechst High Intensity Objects (%) [2]: 0%
Population Membrane Permeable-Phenotype (%) [2]: 6%
Population Mitochondria Different-Phenotype (%) [2]: 5%
Population Mitotic Cells (%) [2]: 0%
Population Normal (%) [2]: 99%
Population Pyknosed Nuclei (%) [2]: 4%
Population Tubulin-Different-Phenotype (%) [2]: 2%
Total Cell Count [2]: 101
Population Apoptotic (%) [3]: 76%
Population Fragmented Nuclei (%) [3]: 33%
Population Healthy Nuclei (%) [3]: 59%
Population Hoechst High Intensity Objects (%) [3]: 1%
Population Membrane Permeable-Phenotype (%) [3]: 8%
Population Mitochondria Different-Phenotype (%) [3]: 2%
Population Mitotic Cells (%) [3]: 23%
Population Normal (%) [3]: 98%
Population Pyknosed Nuclei (%) [3]: 6%
Population Tubulin-Different-Phenotype (%) [3]: 2%
Total Cell Count [3]: 196
Population Apoptotic (%) [4]: 88%
Population Fragmented Nuclei (%) [4]: 12%
Population Healthy Nuclei (%) [4]: 81%
Population Membrane Permeable-Phenotype (%) [4]: 7%
Population Mitochondria Different-Phenotype (%) [4]: 4%
Population Mitotic Cells (%) [4]: 11%
Population Tubulin-Different-Phenotype (%) [4]: 1%
Total Cell Count [4]: 151
Population Apoptotic (%) [5]: 90%
Population Fragmented Nuclei (%) [5]: 22%
Population Healthy Nuclei (%) [5]: 66%
Population Hoechst High Intensity Objects (%) [5]: 4%
Population Membrane Permeable-Phenotype (%) [5]: 8%
Population Mitochondria Different-Phenotype (%) [5]: 0%
Population Mitotic Cells (%) [5]: 9%
Population Normal (%) [5]: 95%
Population Pyknosed Nuclei (%) [5]: 11%
Population Tubulin-Different-Phenotype (%) [5]: 4%
Total Cell Count [5]: 197
Population Fragmented Nuclei (%) [6]: 8%
Population Healthy Nuclei (%) [6]: 84%
Population Hoechst High Intensity Objects (%) [6]: 0%
Population Membrane Permeable-Phenotype (%) [6]: 2%
Population Mitochondria Different-Phenotype (%) [6]: 3%
Population Mitotic Cells (%) [6]: 10%
Population Normal (%) [6]: 99%
Population Pyknosed Nuclei (%) [6]: 8%
Population Tubulin-Different-Phenotype (%) [6]: 2%
Total Cell Count [6]: 126
Population Apoptotic (%) [7]: 93%
Population Fragmented Nuclei (%) [7]: 32%
Population Healthy Nuclei (%) [7]: 60%
Population Hoechst High Intensity Objects (%) [7]: 1%
Population Membrane Permeable-Phenotype (%) [7]: 7%
Population Mitochondria Different-Phenotype (%) [7]: 0%
Population Mitotic Cells (%) [7]: 6%
Population Normal (%) [7]: 98%
Population Pyknosed Nuclei (%) [7]: 7%
Population Tubulin-Different-Phenotype (%) [7]: 2%
Total Cell Count [7]: 230
Population Apoptotic (%) [8]: 88%
Population Fragmented Nuclei (%) [8]: 9%
Population Healthy Nuclei (%) [8]: 85%
Population Hoechst High Intensity Objects (%) [8]: 0%
Population Membrane Permeable-Phenotype (%) [8]: 5%
Population Mitochondria Different-Phenotype (%) [8]: 1%
Population Mitotic Cells (%) [8]: 11%
Population Normal (%) [8]: 99%
Population Pyknosed Nuclei (%) [8]: 4%
Population Tubulin-Different-Phenotype (%) [8]: 1%
Total Cell Count [8]: 216
Population Apoptotic (%) [9]: 96%
Population Fragmented Nuclei (%) [9]: 18%
Population Healthy Nuclei (%) [9]: 71%
Population Hoechst High Intensity Objects (%) [9]: 1%
Population Membrane Permeable-Phenotype (%) [9]: 4%
Population Mitochondria Different-Phenotype (%) [9]: 0%
Population Mitotic Cells (%) [9]: 3%
Population Normal (%) [9]: 98%
Population Pyknosed Nuclei (%) [9]: 9%
Population Tubulin-Different-Phenotype (%) [9]: 2%
Total Cell Count [9]: 290
Population Apoptotic (%) [10]: 100%
Population Fragmented Nuclei (%) [10]: 15%
Population Healthy Nuclei (%) [10]: 79%
Population Mitochondria Different-Phenotype (%) [10]: 3%
Population Mitotic Cells (%) [10]: 0%
Population Pyknosed Nuclei (%) [10]: 5%
Population Tubulin-Different-Phenotype (%) [10]: 1%
Total Cell Count [10]: 199
Population Apoptotic (%) [11]: 85%
Population Fragmented Nuclei (%) [11]: 30%
Population Healthy Nuclei (%) [11]: 62%
Population Hoechst High Intensity Objects (%) [11]: 1%
Population Membrane Permeable-Phenotype (%) [11]: 6%
Population Mitochondria Different-Phenotype (%) [11]: 2%
Population Mitotic Cells (%) [11]: 14%
Population Normal (%) [11]: 98%
Population Pyknosed Nuclei (%) [11]: 7%
Population Tubulin-Different-Phenotype (%) [11]: 3%
Total Cell Count [11]: 282
Population Apoptotic (%) [12]: 94%
Population Fragmented Nuclei (%) [12]: 10%
Population Healthy Nuclei (%) [12]: 84%
Population Membrane Permeable-Phenotype (%) [12]: 4%
Population Mitotic Cells (%) [12]: 5%
Population Pyknosed Nuclei (%) [12]: 5%
Population Tubulin-Different-Phenotype (%) [12]: 2%
Total Cell Count [12]: 344
